What was measured:
HeLa [1] = assay: Incorporation of 2*10e-6 M [3H]uridine in HeLa cells in absence of HNMC measured as TCA precipitable radioactivity compared with non treated controls; assay type: functional, cell-based; details: Homo sapiens
Outline: (§1)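 HeLa cells (10^6 per duplicate tube) were exposed to drug for 1 h, washed three times with medium, then held 2 h in drug-free medium. [3H]uridine was added for 1 h. Cells were precipitated with 10% TCA, and precipitates were filter-collected and counted. Values are % TCA-precipitable radioactivity versus untreated controls.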

HeLa [2] = assay: Incorporation of 2*10e-5 M [3H]uridine in HeLa cells in presence of HNMC measured as TCA precipitable radioactivity compared with non treated controls; assay type: functional, cell-based; details: Homo sapiens
Outline: (§2)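 HeLa cells (10^6 per duplicate tube) were incubated 1 h with drug. [3H]uridine was then added and incubation continued 1 h with drug present. Cells were washed with cold saline and precipitated with 10% TCA. Precipitates were collected on glass filters, TCA-washed and counted. Values are % TCA-precipitable radioactivity versus untreated controls.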

Nucleic Acid [3] = assay: In vitro binding of [3H]HNMC to calf thymus DNA was measured after 1 day; assay type: nucleic-acid assay; details: Bos taurus
Outline: (§3)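 0.02 µCi of 3H-labelled drug was added to 50 µg calf thymus DNA in 20 µL of 0.1 M citrate-phosphate buffer, pH 7. Incubated 1.5 h at 37 °C in the dark, diluted to 0.1 mL saline and dialyzed against saline at 4 °C for up to 4 days. Duplicate 10 µL samples taken from inside the bags at intervals were counted directly, or after TCA precipitation.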

Schistosoma mansoni [4] = assay: Incorporation of 6M *10e6 [3H]-uridine in hycanthone(HC) sensitive Schistosoma mansoni; assay type: functional
HeLa [5] = assay: Incorporation of 10e-5 M [3H]uridine in HeLa cells in presence of HNMC measured as TCA precipitable radioactivity compared with non treated controls; assay type: functional, cell-based; details: Homo sapiens; outline: as §2
Mus musculus [6] = assay: In vivo antitumor activity against p-388 lymphocytic leukemia in mice at 12.5 mg/kg; Toxic; assay type: functional, organism-based; parameters: dose 12.5 mg/kg
Outline: (§4)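 Murine P388 lymphocytic leukemia model tested by the National Cancer Institute. Compound given once daily for 9 days; activity expressed as T/C.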

HeLa [7] = assay: Binding of 1x 10e-4 M [3H]HNMC to HeLa DNA; assay type: functional, Homo sapiens
Outline: (§5)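 HeLa cells exposed 1 h to [3H]-labelled drug, washed three times with saline, then held 30 min at 37 °C in drug-free medium. After a 2 h digestion at 37 °C, crude DNA was ethanol-precipitated, purified on a CsCl density gradient, dialyzed and reprecipitated. DNA was quantified by A260. An aliquot was treated with DNase, and DNase-sensitive radioactivity was expressed as drug molecules per base pair.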

Nucleic Acid [8] = assay: In vitro binding of [3H]HNMC to calf thymus DNA was measured after 2 hours; assay type: nucleic-acid assay; details: Bos taurus; outline: as §3
Nucleic Acid [9] = assay: In vitro binding of [3H]HNMC to calf thymus DNA after precipitation with alcohol and TCA was measured; assay type: nucleic-acid assay; details: Bos taurus; outline: as §3
[10] = Total radioactivity of [3H]HNMC was evaluated after 2 hr; assay type: functional
Outline: (§6)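 3H-labelled drug (0.02 µCi) was mixed with 50 µg calf thymus DNA in 0.1 M citrate-phosphate buffer, pH 7, and incubated in the dark for 1.5 h at 37 °C. The mix was diluted in saline and dialysed against saline at 4 °C. Duplicate samples drawn from inside the bags at intervals up to 4 days were counted directly.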

Schistosoma mansoni [11] = assay: Day 50% survival of worms in culture of HC sensitive Schistosoma mansoni; assay type: functional
Nucleic Acid [12] = assay: In vitro binding of [3H]HNMC to calf thymus DNA after precipitation with alcohol and TCA was measured after 4 day; assay type: nucleic-acid assay; details: Bos taurus; outline: as §3
Nucleic Acid [13] = assay: In vitro binding of [3H]HNMC to calf thymus DNA after precipitation with alcohol and TCA was measured after 2 day; assay type: nucleic-acid assay; details: Bos taurus; outline: as §3
[14] = (§7) Total radioactivity of [3H]HNMC was evaluated after 1 day; assay type: functional; outline: as §6
[15] = Total radioactivity of [3H]HNMC was evaluated after 2 hours; assay type: functional; outline: as §6
Schistosoma mansoni [16] = assay: Day 50% survival of worms in culture of HC resistant Schistosoma mansoni; assay type: functional
Outline: (§8)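 Adult HC-resistant S. mansoni were exposed in vitro and kept in culture. The value is the day by which 50% of worms were dead. Cultures were ended at different times in different experiments. Concentrations are given in M × 10^6.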

Nucleic Acid [17] = assay: In vitro binding of [3H]HNMC to calf thymus DNA was measured after 2 days; assay type: nucleic-acid assay; details: Bos taurus; outline: as §3
Schistosoma mansoni [18] = assay: Incorporation of 1.2 M*10e6 [3H]uridine in hycanthone(HC) sensitive Schistosoma mansoni; assay type: functional
Nucleic Acid [19] = assay: In vitro binding of [3H]HNMC to calf thymus DNA was measured after 4 day; assay type: nucleic-acid assay; details: Bos taurus; outline: as §3
Schistosoma mansoni [20] = assay: Incorporation of 6M *10e6 [3H]uridine in hycanthone(HC) resistant Schistosoma mansoni; assay type: functional
Outline: (§9)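 Adult HC-resistant S. mansoni were treated in vitro, and [3H]uridine incorporation by the worms was measured. Values are % of control. Concentrations are given in M × 10^6.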

[21] = as §7; assay type: functional; outline: as §6; remark: listed apart in the source
Nucleic Acid [22] = assay: In vitro binding of [3H]HNMC to calf thymus DNA was measured after 3 days; assay type: nucleic-acid assay; details: Bos taurus; outline: as §3
HeLa [23] = assay: Binding of 1x 10e-5 M [3H]HNMC to HeLa DNA; assay type: functional, Homo sapiens; outline: as §5
Nucleic Acid [24] = assay: In vitro binding of [3H]HNMC to calf thymus DNA after precipitation with alcohol and TCA was measured after 1 day; assay type: nucleic-acid assay; details: Bos taurus; outline: as §3
Schistosoma mansoni [25] = assay: Incorporation of 1.2 M *10e6 [3H]uridine in hycanthone(HC) resistant Schistosoma mansoni; assay type: functional; outline: as §9
HeLa [26] = assay: Incorporation of 2*10e-5 M [3H]uridine in HeLa cells in absence of HNMC measured as TCA precipitable radioactivity compared with non treated controls; assay type: functional, cell-based; details: Homo sapiens; outline: as §1
HeLa [27] = assay: Binding of 5x 10e-4 M [3H]HNMC to HeLa DNA; assay type: functional, Homo sapiens; outline: as §5
HeLa [28] = assay: Incorporation of 10e-5 M [3H]uridine in HeLa cells in absence of HNMC measured as TCA precipitable radioactivity compared with non treated controls; assay type: functional, cell-based; details: Homo sapiens; outline: as §1
Mus musculus [29] = assay: In vivo antitumor activity against p-388 lymphocytic leukemia in mice at 3.13 mg/kg; assay type: functional; outline: as §4
Nucleic Acid [30] = assay: In vitro binding of [3H]HNMC to calf thymus DNA after precipitation with alcohol and TCA was measured after 2 hours; assay type: nucleic-acid assay; details: Bos taurus; outline: as §3
Nucleic Acid [31] = assay: In vitro binding of [3H]HNMC to calf thymus DNA; assay type: nucleic-acid assay; details: Bos taurus; outline: as §3
[32] = (§10) Total radioactivity of [3H]HNMC was evaluated after 3 days; assay type: functional; outline: as §6
HeLa [33] = assay: Incorporation of 2*10e-6 M [3H]uridine in HeLa cells in presence of HNMC measured as TCA precipitable radioactivity compared with non treated controls; assay type: functional, cell-based; details: Homo sapiens; outline: as §2
Nucleic Acid [34] = assay: In vitro binding of [3H]HNMC to calf thymus DNA after precipitation with alcohol and TCA was measured after 3 days; assay type: nucleic-acid assay; details: Bos taurus; outline: as §3
Mus musculus [35] = assay: In vivo antitumor activity against p-388 lymphocytic leukemia in mice at 6.25 mg/kg; assay type: functional; outline: as §4
[36] = as §10; assay type: functional; outline: as §6; remark: listed apart in the source
Schistosoma mansoni [37] = assay: Incorporation of 2.6 *10e6 M [3H]uridine in hycanthone(HC) sensitive Schistosoma mansoni; assay type: functional
Schistosoma mansoni [38] = assay: Incorporation of 1.3 *10e6 M [3H]uridine in hycanthone(HC) resistant Schistosoma mansoni; assay type: functional; outline: as §9
Schistosoma mansoni [39] = assay: Incorporation of 2.6 *10e6 M [3H]uridine in hycanthone(HC) resistant Schistosoma mansoni; assay type: functional; outline: as §9
Schistosoma mansoni [40] = assay: Day 50% survival of worms in culture of HC resistant Schistosoma mansoni at 5.2*10e6M; assay type: functional; outline: as §8
Schistosoma mansoni [41] = assay: Incorporation of 5.2*10e6M [3H]uridine in hycanthone(HC) resistant Schistosoma mansoni; assay type: functional; outline: as §9
Schistosoma mansoni [42] = assay: Incorporation of 5.2*10e6M [3H]-uridine in hycanthone(HC) sensitive Schistosoma mansoni; assay type: functional
Schistosoma mansoni [43] = assay: Incorporation of 1.3 *10e6 M [3H]uridine in hycanthone(HC) sensitive Schistosoma mansoni; assay type: functional
Schistosoma mansoni [44] = assay: Day 50% survival of worms in culture of HC resistant Schistosoma mansoni at 1.3 *10e6 M; assay type: functional; outline: as §8
Schistosoma mansoni [45] = assay: Day 50% survival of worms in culture of HC sensitive Schistosoma mansoni at 1.3 *10e6 M; assay type: functional

SMILES: CCN(CC)CCNc1ccc(COC(=O)NC)c2sc3ccccc3c(=O)c12
- Radioactivity (HeLa [1]): 24%
- Radioactivity (HeLa [2]): 6%
- Radioactivity (Nucleic Acid [3]): 15000 c.p.m.
- Control (Schistosoma mansoni [4]): 3%
- Radioactivity (HeLa [5]): 11%
- T/C (Mus musculus [6]): Toxic
- Drug mol/base pair (HeLa [7]): 0.00105
- Radioactivity (Nucleic Acid [8]): 52000 c.p.m.
- Radioactivity (Nucleic Acid [9]): 11500 c.p.m.
- Radioactivity [10]: 27500 c.p.m.
- Effect (Schistosoma mansoni [11]): 9 days
- Radioactivity (Nucleic Acid [12]): 5100 c.p.m.
- Radioactivity (Nucleic Acid [13]): 8000 c.p.m.
- Radioactivity [14]: 150 c.p.m.
- Radioactivity [15]: 27500 c.p.m.
- Effect (Schistosoma mansoni [16]): 8 days
- Radioactivity (Nucleic Acid [17]): 14800 c.p.m.
- Control (Schistosoma mansoni [18]): 21%
- Radioactivity (Nucleic Acid [19]): 15000 c.p.m.
- Control (Schistosoma mansoni [20]): 11%
- Radioactivity [21]: 1750 c.p.m.
- Radioactivity (Nucleic Acid [22]): 16000 c.p.m.
- Drug mol/base pair (HeLa [23]): 8.4e-05
- Radioactivity (Nucleic Acid [24]): 9500 c.p.m.
- Control (Schistosoma mansoni [25]): 39%
- Radioactivity (HeLa [26]): 2%
- Drug mol/base pair (HeLa [27]): 0.000203
- Radioactivity (HeLa [28]): 4%
- T/C (Mus musculus [29]): 132%
- Radioactivity (Nucleic Acid [30]): 12300 c.p.m.
- Radioactivity (Nucleic Acid [31]): 134000 c.p.m.
- Radioactivity [32]: 1350 c.p.m.
- Radioactivity (HeLa [33]): 57%
- Radioactivity (Nucleic Acid [34]): 6900 c.p.m.
- T/C (Mus musculus [35]): 166%
- Radioactivity [36]: 100 c.p.m.

SMILES: CN(C)CCNc1ccc(CO)c2sc3ccc(O)cc3c(=O)c12
- Control (Schistosoma mansoni [37]): 20%
- Control (Schistosoma mansoni [38]): 96%
- Control (Schistosoma mansoni [39]): 108%
- Effect (Schistosoma mansoni [40]): >12 days
- Control (Schistosoma mansoni [41]): 91%
- Control (Schistosoma mansoni [42]): 23%
- Control (Schistosoma mansoni [43]): 43%
- Effect (Schistosoma mansoni [44]): >12 days
- Effect (Schistosoma mansoni [45]): 9 days

— ChEMBL document CHEMBL1124248, “Preparation and antischistosomal and antitumor activity of hycanthone and some of its congeners. Evidence for the mode of action of hycanthone” (1988)
